Only some compounds are listed: those with a hit (about 3.7% of all), similar ones and a draw of the others.
KCNQ1 pot: human KCNQ1 channel potentiation or activation | P51787 | CHO-K1 KCNQ1, thallium flux FluxOR fluorescence; hits give high values | B-score at 10 µM | 310,000 compounds, 0.35% hits | AID 2648;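 active means fluorescence ratio B-score, a plate-corrected score, at least three library SD, with initial intensity B-score within 5 SD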
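Material: CHO-K1 cells stably expressing KCNQ1. Medium: assay buffer for compound exposure, DMSO matched across wells. Reagent: K+/Tl+ depolarizing stimulus. Compound dosing: single-concentration screen. Times: 37 °C overnight plating, 90-min dark dye load, 20-min compound pretreatment. Technique: FluxOR Tl+ flux fluorescence.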
KCNK3 inh: human KCNK3 channel inhibition, primary screen; 340,000 compounds, 0.84% hits; AID 602410; O14649; CHO-KCNK3 thallium flux, FluxOR fluorescence; hits give low values; B-score at 10 µM;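 active means B-score under library mean minus 4 SD, starting fluorescence ratio at most library mean plus 5 SD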;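 further: more negative B-score means stronger inhibition of thallium flux through KCNK3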
KCNQ1 inh: blocks the human KCNQ1 potassium channel | B-score at 10 µM | CHO-K1 KCNQ1, FluxOR thallium flux fluorescence; hits give high values | AID 2642 | P51787 | 310,000 compounds, 1.3% hits;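 active means compounds whose thallium flux B-score, printed positive for inhibition, exceeds three library SD while starting fluorescence stays within three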;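 further: channel opened by potassium depolarization with thallium stimulus after 20 min compound exposure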
Kir21 block: Kir2.1 (mouse) channel inhibition. B-score at 10 µM. P35561. AID 1672. HEK293-Kir2.1, FluxOR thallium flux fluorescence; hits give low values. 310,000 compounds, 0.85% hits;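 active means fluorescence ratio B-score at or below minus 3 SD of library scores, with starting-brightness B-score within 2 SD, cut at about -4.2 in these data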;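 further: channel flux triggered by added potassium and thallium sulfate stimulus; B-score of peak minus minimum fluorescence over baseline after thallium stimulus; more negative B-score means stronger Kir2.1 block with less thallium influx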
Target sequence (P35561 whole entry, looked up): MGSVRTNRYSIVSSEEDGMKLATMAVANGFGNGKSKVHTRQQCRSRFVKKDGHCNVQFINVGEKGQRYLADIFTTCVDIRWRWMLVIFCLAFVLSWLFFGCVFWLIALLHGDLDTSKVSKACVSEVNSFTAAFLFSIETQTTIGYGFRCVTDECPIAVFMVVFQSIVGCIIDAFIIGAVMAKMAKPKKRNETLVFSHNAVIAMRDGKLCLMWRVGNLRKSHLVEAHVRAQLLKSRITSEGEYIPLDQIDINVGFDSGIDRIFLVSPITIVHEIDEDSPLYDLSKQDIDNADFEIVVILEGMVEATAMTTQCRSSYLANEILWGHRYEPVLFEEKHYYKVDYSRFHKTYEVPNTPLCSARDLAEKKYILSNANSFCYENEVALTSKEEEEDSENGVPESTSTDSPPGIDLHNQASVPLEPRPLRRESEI
KCNK9 block: inhibitors of human KCNK9 two-pore domain potassium channel. AID 488922. B-score at 10 µM. HEK293 KCNK9, FluxOR thallium flux fluorescence; hits give low values. 310,000 compounds, 1.2% hits. Q9NPC2;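 active means ratio B-score over 3 SD below the library mean, with starting fluorescence within 5 SD of its mean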;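 further: negative B-score means less thallium flux so channel inhibition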
hERG protect: shields human hERG channel from block by proarrhythmic agents | CHO-hERG, FluxOR thallium flux, dofetilide IC70 present | activation (rescue from dofetilide block), less the hit threshold, % at 10 µM | 310,000 compounds, 0.51% hits;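 active means activation above the mean of controls blocked by dofetilide plus 5 SD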;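 further: thallium influx through hERG after potassium depolarization seen as dye fluorescence rise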
KCNK3 inh conf: confirmation of human KCNK3 two-pore domain potassium channel inhibitors | shares compounds with KCNK3 inh | CHO-KCNK3 thallium flux, FluxOR fluorescence; 0% buffer, 100% carvedilol maximal block | ratio percent of control, % at 10 µM | 2,400 compounds, 99% hits | AID 651638;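 active means ratio percent of control, averaged over triplicates, above buffer control mean plus 5 SD, cut at about 64% in these data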;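 further: ratio is the fluorescence rise from min to max over baseline after thallium stimulus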
KCNK3 noninduced: counter-screen for KCNK3 inhibitors: effect in non-induced cells; shares compounds with KCNK3 inh; non-induced KCNK3 parental cells, FluxOR thallium flux; hits give low values; thallium flux ratio (lower = more inhibition) at 10 µM; 2,400 compounds, 40% hits;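 active means thallium flux ratio, averaged over three wells, more than 5 SD below the buffer control mean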;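 further: host cells are CHO cells without KCNK3 induction; ratio is peak minus trough fluorescence over baseline then normalized to buffer controls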
* marks the source's active call; other numbers are inactive results; i = inactive; x = no result shown.

SMILES | KCNQ1 pot | KCNK3 inh | KCNQ1 inh | Kir21 block | KCNK9 block | hERG protect | KCNK3 inh conf | KCNK3 noninduced
O=c1c2ccccc2c(C=NCc2ccccn2)c(O)n1-c1ccccc1 | i | i | i | 0.75 | i | -3.2 | x | x
COc1ccc(CNC(=O)C/C(C)=N/NC(=O)COc2cccc(C)c2)cc1 | i | i | i | 0.19 | i | -7.8 | x | x
CCC(C)Sc1nnc(NC(=O)c2ccco2)s1 (stereo not drawn) | i | i | i | 0.57 | i | -6.1 | x | x
COc1cccc(COC(=O)C2CCN(S(=O)(=O)c3ccc(F)cc3)CC2)c1OC | x | i | x | x | x | x | x | x
Cc1ccc2nc(-c3ccccc3)cc(C(=O)N(C)CC(=O)Nc3ccccc3Br)c2c1 | i | -14* | i | -0.31 | i | -18.7 | 110.3* | i
COc1ccc(Cl)cc1NC(=O)CN(C)C(=O)c1cc2c(s1)CCC(C)C2 (stereo not drawn) | i | -8.8* | i | 0.8 | i | -11.0 | 107.0* | i
O=C(Nc1ccc2c(c1)Cc1ccccc1-2)c1ccc(Br)o1 | i | -10.1* | i | -0.29 | i | -6.9 | 86.0* | i
CCSC(=O)N=Nc1ccc(O)cc1 | x | i | x | x | x | x | x | x
O=C(Nc1nc(-c2cccs2)cs1)c1ccc(Cl)s1 | i | -23.5* | i | 0.93 | i | 3.7 | 86.3* | i
COc1c(C(=O)Nc2ccc(Br)cn2)ccc2ccccc12 | i | -11.4* | i | 1.21 | -7.25* | -2.5 | 97.0* | 0.157*
COc1ccc(NC(=O)C2CCCN(CCCc3ccccc3)C2)cc1OCC(C)C (stereo not drawn) | i | -9.78* | i | -0.8 | i | -10.4 | 98.7* | i
Cc1cc2oc(=O)cc(CN(C)Cc3ccccc3Cl)c2cc1C | i | -10* | 6* | 1.28 | i | -9.3 | 57.0* | i
COc1cc(S(=O)(=O)n2c(C)nc3ccccc32)ccc1F | i | i | i | 0.73 | i | -3.5 | x | x
COc1ccc(S(=O)(=O)NCCSCc2ccco2)cc1C | i | i | i | -2.88 | i | -6.5 | x | x
Cc1nccc(-c2cc(-c3ccc(Cl)cc3Cl)no2)n1 | i | i | i | -0.34 | i | -2.2 | x | x
CCCC(c1nnnn1Cc1cccs1)N1CCN(c2nc3ccccc3s2)CC1 (stereo not drawn) | i | -8.89* | i | 0.63 | -8.07* | -1.8 | 103.7* | i
Cc1ccc(NC(=S)N(C)C(c2ccccc2)c2ccccc2)cc1C | i | -9.05* | i | 1.39 | i | -7.8 | 133.7* | 0.122*
Cc1c(C(=O)OCC(=O)Nc2ccc3c(c2)OCO3)cccc1[N+](=O)[O-] | i | i | i | 0.38 | i | -0.6 | x | x
Cc1ccc(Nc2c(-c3ccccc3O)nc3cnccn23)cc1 | i | -9.18* | i | 1.79 | i | -11.8 | 115.3* | 0.126*
C=C1C(=O)OC2C=C(CO)C3OC3C3OC3(C)CC(OC(=O)/C(=C/C)COC(C)=O)C12 (stereo not drawn) | x | i | x | x | x | x | x | x
COc1ccc(Cl)cc1NC(=O)CN(C)C(=O)c1cc(-c2ccncc2)nc2ccccc12 | i | -9.17* | i | -0.25 | i | -20.0 | 119.7* | 0.142*
COc1ccc(C)cc1NC(=O)CSc1nc2ccccc2nc1N1CCCC1 | i | i | i | 0.98 | i | -12.2 | x | x
O=C(Nc1ccc2c(c1)N(S(=O)(=O)c1cccs1)CCC2)c1c(F)cccc1F | i | -8.71* | i | 0.95 | i | -13.7 | 100.7* | i
Cc1ccc2c(Cl)cc(Cl)c(OCC(=O)Nc3cc(S(=O)(=O)N(C)C)ccc3C)c2n1 | i | -9.1* | i | 1.46 | i | -11.7 | 90.3* | 0.155*
Cc1cc2oc(=O)cc(CN(C)Cc3ccccc3F)c2cc1Cl | i | -12* | i | -4.28* | i | -7.1 | 117.7* | 0.143*

From PubChem
